Screening data (PubChem BioAssay)
CTSL1 counter: Fasciola hepatica cathepsin L1 inhibitors, primary screen, counter-screen for PFM18AAP inhibitor project, biochemical, QFRET, fluorogenic peptide substrate; recombinant F. hepatica cathepsin L1, Z-Leu-Arg-MCA fluorescence; AID 1906, 2009; 300,000 compounds, 0.49% hits; inhibition, % at 5.96 µM;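 active = inhibition above the mean of all tested compounds plus 3 SD, set per screening campaign, cut at about 17% in these data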
PAD4 inh: human PAD4 inhibitors, primary screen, biochemical, fluorescence polarization, 1536-well format; recombinant PAD4, RCA probe fluorescence polarization; inhibition, % at 6.36 µM; 330,000 compounds, 0.41% hits; AID 485272, 2010;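 active = percent inhibition above a cutoff equal to the mean of all tested compounds plus 3 SD, cut at about 15% in these data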
TDP2 inh: human TDP2 enzyme inhibitors, primary screen, biochemical, epi absorbance, recombinant enzyme; inhibition, % at 12.8 µM; 370,000 compounds, 0.34% hits; T5PNP hydrolysis, p-nitrophenol absorbance 415 nm;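 active = inhibition above the mean of all tested compounds plus 3 SD, set per campaign, cut at about 25% in these data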
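System – recombinant human TDP2 · Amount – 120 nM TDP2 per well · Buffer or medium – Mg2+-containing Tris-HCl buffer, pH 7.5 · Reagent – T5PNP substrate, 5 mM · Dosing – 12.8 µM single point, 1% DMSO · Incubation – 2 h at 37 °C · Measured by – epi absorbance · Read-out basis – percent inhibition · Benchmarks – high control without enzyme, low control DMSO plus TDP2 · Repeats – singlicate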
HKDC1 inhibitor: HKDC1 hexokinase inhibitors, primary screen, biochemical, fluorescence, uHTS. Q2TB90. recombinant HKDC1, G6PDH/diaphorase resazurin coupled fluorescence. inhibition, % at 20 µM. AID 493160, 2011. 340,000 compounds, 0.16% hits;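 active = inhibition above about 35% when tested at 20 µM, limit read from the data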
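Material: recombinant HKDC1 hexokinase; Amount: HKDC1 at 5 µg/mL; Medium: Tris pH 8.0 buffer with MgCl2, Tween-20, BSA, BME; Schedule: 90 min reaction incubation at room temperature, dark; Technique: coupled resazurin fluorescence, excitation 525 nm, emission 613 nm.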
UCH37 DUB inh: inhibitors of human UCH37 deubiquitinase, primary screen, biochemical, Ub-AMC cleavage, fluorescence; Ubiquitin carboxyl-terminal hydrolase isozyme L5 (Homo sapiens), Q9Y5K5; purified proteasome/UCH37; inhibition, % (concentration not given with the values); 330,000 compounds, 0.33% hits; AID 588478, 2011;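 active = mean inhibition over replicate wells above about 20%, limit read from the data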
Target sequence (Q9Y5K5 whole entry, looked up): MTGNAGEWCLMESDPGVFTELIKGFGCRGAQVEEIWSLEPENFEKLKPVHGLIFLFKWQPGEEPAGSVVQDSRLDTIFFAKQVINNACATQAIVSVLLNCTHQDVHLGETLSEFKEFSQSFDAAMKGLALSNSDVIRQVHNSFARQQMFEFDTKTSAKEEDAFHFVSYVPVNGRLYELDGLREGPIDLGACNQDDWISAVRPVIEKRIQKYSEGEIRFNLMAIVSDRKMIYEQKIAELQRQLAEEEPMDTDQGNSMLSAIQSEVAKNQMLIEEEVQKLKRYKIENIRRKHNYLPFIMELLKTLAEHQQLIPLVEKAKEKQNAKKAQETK
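Material: human UCH37 enzyme supplied as purified proteasome complex / Amount: 0.15 nM proteasome as dispensed / Buffer or medium: pH 7.4 Tris-HCl (50 mM) with ovalbumin, ATP-MgCl2, DTT / Times: preincubation 30 min, reaction 25 min, room temperature / Technique: AMC fluorescence from Ub-AMC cleavage, excitation 355 nm, emission 460 nm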
GSTO1 counter: inhibitors of recombinant GSTO1, primary screen, counter-screen for RBBP9 inhibitor project, biochemical, fluorescence polarization; inhibition, % at 5.96 µM; 300,000 compounds, 1.1% hits; activity-based probe fluorescence polarization; AID 1974, 2009; Glutathione S-transferase omega-1 (Homo sapiens), P78417;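 active = inhibition above the campaign mean inhibition plus 3 SD, cut at about 35% in these data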
Target sequence (P78417 whole entry, looked up): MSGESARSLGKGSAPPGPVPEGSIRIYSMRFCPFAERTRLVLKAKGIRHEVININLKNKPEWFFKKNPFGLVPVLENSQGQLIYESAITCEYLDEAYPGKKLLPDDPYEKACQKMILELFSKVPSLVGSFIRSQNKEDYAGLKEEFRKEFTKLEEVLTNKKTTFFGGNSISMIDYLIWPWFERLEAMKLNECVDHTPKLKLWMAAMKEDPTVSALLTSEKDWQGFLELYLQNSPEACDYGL
GSTO1 inh conf: GSTO1 inhibitor hit confirmation, counter-screen for RBBP9 inhibitor project, biochemical, fluorescence polarization, triplicate; inhibition, % at 5.96 µM; 2,400 compounds, 54% hits; AID 2176, 2009; shares compounds with GSTO1 counter; recombinant GSTO1, probe fluorescence polarization;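 active = inhibition above the primary screen's cutoff, its mean inhibition plus 3 SD, cut at about 35% in these data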;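 also: loss of polarization as inhibitors block binding of rhodamine sulfonate ester activity probe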
GSTO1 ABPP inh: inhibitors of purified human GSTO1, late-stage follow-up, biochemical, gel ABPP, SE-Rh probe, percent inhibition | recombinant GSTO1, gel ABPP SE-Rh probe fluorescence | inhibition, % at 1 µM | 130 compounds, 30% hits | shares compounds with GSTO1 counter;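 active = inhibition of the enzyme GSTO1 above about 75%, limit read from the data; inactive = inhibition below that limit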
Numbers stand for hits; . = inactive; / = not tested or not shown. Sampled rows, rich in hits. Any-hit rate of the full collection: about 1.6%.

SMILES	CTSL1 counter	PAD4 inh	TDP2 inh	HKDC1 inhibitor	UCH37 DUB inh	GSTO1 counter	GSTO1 inh conf	others
CN(C)C(=O)CSc1nnc([C@@H](N)Cc2ccccc2)o1	32.6	.	.	.	.	.	/
O=C(Nc1ccc(Cl)cc1)ON=C(c1ccccc1)c1ccccn1	/	/	/	/	.	/	/
COP(=S)(OC)SCN1C(=O)c2ccccc2C1=O	.	.	.	.	.	38.0	60.0
CCc1cccc(CC)c1N(COC)C(=O)CCl	/	/	.	.	.	/	/
CC1=C2CCC3C(CCC4=CC(=O)CCC43C)C2CC1 (configuration not stated)	/	/	.	.	20.0	/	/
CC(CCc1c[nH]c2ccccc12)=NO	/	/	/	/	.	/	/
C[C@H]1CC=C[C@H]2[C@H](O)[C@H](C)[C@@](C)(O)[C@H]3[C@H](Cc4ccccc4)NC(=O)[C@]32[C@H](O)C=C[C@](C)(O)C1	/	/	/	/	.	/	/
COC[C@]12CN(C)C3C4[C@H](OC)C1C3([C@@H](OC)C[C@H]2O)[C@@H]1C[C@@]2(O)[C@H](OC(=O)c3ccccc3)[C@@H]1[C@]4(OC(C)=O)[C@@H](O)[C@@H]2OC	/	/	/	/	.	/	/
CN(C)c1ccc(C=C2C(=O)NC(=O)NC2=O)cc1[N+](=O)[O-]	.	.	.	.	.	.	/
COc1ccccc1C=NN=C(N)N[N+](=O)[O-]	/	/	/	/	.	/	/
NC(=S)NN=Cc1coc2ccccc2c1=O	/	/	/	/	.	/	/
Oc1cccc2nc3ccccc3nc12	.	.	.	.	.	70.3	.
COc1ccc(OCC(=O)N2CCN(C/C=C/c3ccccc3)CC2)cc1	16.7	.	.	.	.	.	/
O=c1c2ccccc2nc(/C=C/c2ccccc2)n1-c1ccc(O)cc1	.	.	.	.	.	.	/
COc1cc(O)cc2c1C(=O)OC(C)CCCC(=O)CCCC=C2 (configuration not stated)	/	/	/	/	.	/	/
COC(=O)c1cc(C(O)(C(=O)OC)C(F)(F)F)c(N=CN(C)C)s1 (configuration not stated)	/	/	/	/	.	/	/
CCCCn1c(N)c(C(=O)NCCN2CCOCC2)c2nc3ccccc3nc21	.	.	.	.	.	.	/
O=C1NC(=O)C(=CCc2ccccc2)C(=O)N1	/	/	.	.	/	/	/
CCN1CCN(Cc2cc3c(cc2[N+](=O)[O-])OCO3)CC1	.	.	.	.	.	37.9	.
O=C1NC(=O)C(=CN2CCc3ccccc32)C(=O)N1	.	.	.	.	.	39.3	.
C#C[C@@]1(O)CCC2C3CCC4=CC(=NOCC(=O)NC(CCC(N)=O)C(=O)O)CC[C@]4(C)C3CC[C@@]21C (some centres not stated)	/	/	/	/	.	/	/
O=C1NC(=O)N(CC2CCCO2)C(=O)/C1=C/c1cccs1 (configuration not stated)	.	.	.	.	.	.	/
O=c1c2ccccc2nc(/C=C/c2ccc(O)c(O)c2)n1-c1ccccc1	.	.	.	.	.	44.1	.
CC1=NN(c2ccccc2)C(=O)C1/C=C1\C(=O)NC(=O)N(c2ccc(C)c(C)c2)C1=O (configuration not stated)	.	.	.	.	.	.	/
O=C(CCl)NCC1CCCO1 (configuration not stated)	.	.	.	.	.	51.4	65.0
SMILES	CTSL1 counter	PAD4 inh	TDP2 inh	HKDC1 inhibitor	UCH37 DUB inh	GSTO1 counter	GSTO1 inh conf	others
Cc1ccccc1O	/	.	.	.	.	/	/
O=C1NC(=O)N(Cc2ccccc2)C(=O)/C1=C\N1CCCc2ccccc21	.	.	.	.	.	38.1	/
CC1CCCN(C(=O)CCl)C1 (configuration not stated)	.	.	.	.	.	66.3	84.3	GSTO1 ABPP inh=.
CN1CCc2nc(N)c(C#N)c(-c3ccccc3)c2C1	.	.	.	.	.	35.8	/
Cc1ccccc1C(=O)NN=Cc1ccc(Sc2ccccn2)o1	/	/	/	/	.	/	/
O=C(O)c1ccc2c(c1)C1C(Cl)C(Sc3ccccc3[N+](=O)[O-])CC1C(c1cccc([N+](=O)[O-])c1)N2 (configuration not stated)	/	/	/	.	.	/	/
C[C@H]1CCCC=C[C@@H]2C[C@H](O)C[C@H]2[C@H](O)C=CC(=O)O1	/	/	/	/	.	/	/
c1ccc(-c2[nH]c(-c3ccccc3)[n+](CC3CO3)c2-c2ccccc2)cc1 (configuration not stated)	.	.	.	.	.	84.3	84.4	GSTO1 ABPP inh=.
CC(C)C12CN3CCN(CC(C3)C1=NO)C2	/	/	/	/	.	/	/
O=C1NC(=O)N(Cc2ccccc2)C(=O)/C1=C\c1ccco1	.	.	.	.	.	.	/
CCN(CC)C(=O)c1ccc2c(c1)C1C(Cl)C(Sc3ccccc3[N+](=O)[O-])CC1C(C(=O)O)N2 (configuration not stated)	.	.	/	.	.	52.4	48.6
CCN(CC)c1ccc(/C=C2/C(=O)NC(=O)N(CC3CCCO3)C2=O)cc1 (configuration not stated)	.	.	.	.	.	43.1	.
CC1=NN(c2ccccc2)C(=O)C1/C=C1/C(=O)NC(=O)N(c2cc(C)cc(C)c2)C1=O (configuration not stated)	.	15.9	.	.	.	.	/
CC(C)CCNC(=O)c1c(N)n(CC2CCCO2)c2nc3ccccc3nc12 (configuration not stated)	.	.	.	.	.	54.3	57.1
CN(C)[C@@H]1C(=O)C(C(N)=O)=C(O)[C@@]2(O)C(=O)C3=C(O)c4c(O)cccc4[C@@](C)(O)[C@H]3C[C@@H]12	.	.	/	/	/	65.8	/
CCOc1cc(C=C2C(=O)NC(=O)NC2=O)cc([N+](=O)[O-])c1O	.	.	.	/	26.5	.	/
CCOCN(C(=O)CCl)c1c(C)cccc1CC	.	.	.	.	.	83.4	92.3	GSTO1 ABPP inh=.
CCC(C)NC(=O)c1c(N)n(Cc2ccc3c(c2)OCO3)c2nc3ccccc3nc12 (configuration not stated)	.	.	.	.	.	52.6	.
O=[N+]([O-])c1cc2c(cc1CNCCc1ccc3c(c1)OCO3)OCO2	.	.	.	.	/	.	/
Cc1ccccc1NC(=O)CCl	.	.	.	.	.	62.9	78.2
